# Published values collected from several papers.
# Each line is one published result; the experiments were not run side by side.
# Cell line: MDA-MB-231
# Read-out: cell growth or viability
SMILES,method,time,IC50 [µM]
N.N.O=C([O-])C1(C(=O)[O-])CCC1.[Pt+2],MTT,96 h,33
COC1(C2CSC(=O)N2)CC2CC(CCC(C)C=CC=CCCC(C)=CC(=O)O2)O1 (stereo not drawn),MTT,72 h,23.4
Nc1cc(I)c(I)cc1N,,72 h,65
N.N.[Cl][Pt][Cl],,48 h,27.5
COc1ccc2c(c1)[nH]c1c(C)nccc12,MTT,72 h,16.7
COc1c(O)cc2oc3cc(O)c(CC=C(C)C)c(O)c3c(=O)c2c1CC=C(C)C,,48 h,20.7
COC(C(=O)N1C(=O)SCC1C1(OC)CC2CC(CCC(C)C=CC=CCCC(C)=CC(=O)O2)O1)c1ccccc1 (stereo not drawn),MTT,72 h,26.2
N[C@@H](Cc1ccc(N(CCCl)CCCl)cc1)C(=O)O,CCK-8,48 h,> 50
CO[C@]1([C@@H]2CSC(=O)N2C)C[C@H]2C[C@@H](CC[C@H](C)/C=C\C=C\CC/C(C)=C\C(=O)O2)O1,MTT,72 h,19.9
CCCc1cc(=O)n2nc(NCc3c(F)cc(Cl)cc3F)c(C#N)c2[nH]1,ATP luminescence,72 h,> 50
O=C(O)CCCc1ccc(N(CCCl)CCCl)cc1,CCK-8,48 h,> 50
CC1=CC(=O)c2c(O)cccc2C1=O,MTT,24 h,4.4
